Source: ChEMBL document CHEMBL3124905, “Isothiocoumarin-3-carboxylic acid derivatives: synthesis, anticancer and antitrypanosomal activity evaluation” (Eur J Med Chem, 2014)
Each block holds one compound with its values, some of them ahead of it. Calls of active or inactive are those of the source. No cut-off for these calls is given here.

What was measured:
Type in all cases: functional
[1] = system: SF-268; assay: Anticancer activity against human SF268 cells assessed as cell growth at 100 uM after 48 hrs by SRB assay; conditions: SF-268, 48 h, read-out: Activity
Method in brief: (§1)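 NCI one-dose primary screen on a three-line panel (breast MCF7, lung NCI-H460, CNS SF-268). Cells were inoculated and preincubated 24–48 h, then exposed to a single concentration of 10−4 M for 48 h. The endpoint was sulforhodamine B protein staining, and results are expressed as percent growth relative to untreated control cells. Negative values denote cytotoxicity.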

[2] = system: MCF7; assay: Anticancer activity against human MCF7 cells assessed as cell growth at 100 uM after 48 hrs by SRB assay; conditions: MCF7, 48 h, read-out: Activity; method in brief: as §1
[3] = system: NCI-H460; assay: Anticancer activity against human NCI-H460 cells assessed as cell growth at 100 uM after 48 hrs by SRB assay; conditions: NCI-H460, 48 h, read-out: Activity; method in brief: as §1
[4] = (§2) Growth inhibition of human SF539 cells after 48 hrs by SRB assay; conditions: SF-539, 48 h
Method in brief: (§3)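 NCI five-dose assay against the ~60-cell-line panel (nine cancer types). Tenfold dilutions from 10−4 to 10−8 M were used with continuous 48-h exposure and SRB absorbance readout. Percent growth was computed from time-zero, control and treated absorbances. GI50 is the concentration giving 50% lower net protein increase than controls. Values not reached are reported as beyond the tested range.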

[5] = system: SR; assay: Growth inhibition of human SR cells after 48 hrs by SRB assay
Method in brief: (§4)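 NCI ~60-cell-line five-dose screen. Cells were preincubated 24-48 h, then given compound at 10-fold dilutions from 10^-4 to 10^-8 M with 48 h continuous exposure. SRB protein stain was read by absorbance at time zero, in untreated control and with drug. GI50 was derived from [(Ti-Tz)/(C-Tz)]x100=50, TGI from Ti=Tz, and LC50 from [(Ti-Tz)/Tz]x100=-50.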

[6] = system: Trypanosoma brucei brucei; assay: Antitrypanosomal activity against bloodstream form of Trypanosoma brucei brucei strain 90-13 assessed as inhibition of parasite growth at 10 ug/ml after 72 hrs by resazurin reduction test; conditions: strain 90-13, 72 h
Method in brief: (§5)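 Trypanosoma brucei brucei 90-13 bloodstream forms, grown in HMI9 with 10% FCS at 37 °C under 5% CO2. Log-phase parasites were seeded at 10^5 cells/mL with or without inhibitor, with stocks prepared in DMSO. After 72 h, resazurin was added and fluorescence was read at 530/590 nm after a further 4 h. Percent growth inhibition was calculated versus drug-free parasites, with DMSO as control.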

[7] = system: CAKI-1; assay: Growth inhibition of human CAKI-1 cells after 48 hrs by SRB assay; method in brief: as §3
[8] = system: Hs-578T; assay: Growth inhibition of human Hs 578T cells after 48 hrs by SRB assay; method in brief: as §3
[9] = system: UO-31; assay: Growth inhibition of human UO31 cells after 48 hrs by SRB assay; method in brief: as §4
[10] = system: OVCAR-4; assay: Growth inhibition of human OVCAR4 cells after 48 hrs by SRB assay; method in brief: as §3
[11] = system: OVCAR-3; assay: Growth inhibition of human OVCAR3 cells after 48 hrs by SRB assay; method in brief: as §3
[12] = system: SNB-75; assay: Growth inhibition of human SNB75 cells after 48 hrs by SRB assay; method in brief: as §3
[13] = system: Malme-3M; assay: Growth inhibition of human MALME-3M cells after 48 hrs by SRB assay; method in brief: as §3
[14] = system: NCI-H322M; assay: Growth inhibition of human NCI-H322M cells after 48 hrs by SRB assay; method in brief: as §3
[15] = system: SF-539; assay: as §2; method in brief: as §3
[16] = system: TK-10; assay: Growth inhibition of human TK10 cells after 48 hrs by SRB assay; method in brief: as §4
[17] = system: ACHN; assay: Growth inhibition of human ACHN cells after 48 hrs by SRB assay; method in brief: as §3
[18] = system: 786-0; assay: Growth inhibition of human 786-0 cells after 48 hrs by SRB assay; method in brief: as §3
[19] = system: OVCAR-8; assay: Growth inhibition of human OVCAR8 cells after 48 hrs by SRB assay; method in brief: as §3
[20] = system: OVCAR-5; assay: Growth inhibition of human OVCAR5 cells after 48 hrs by SRB assay; method in brief: as §3
[21] = system: UACC-62; assay: Growth inhibition of human UACC62 cells after 48 hrs by SRB assay; method in brief: as §4
[22] = system: SF-295; assay: Growth inhibition of human SF295 cells after 48 hrs by SRB assay; method in brief: as §3
[23] = system: HCC 2998; assay: Growth inhibition of human HCC2998 cells after 48 hrs by SRB assay; method in brief: as §3
[24] = system: NCI-H522; assay: Growth inhibition of human NCI-H522 cells after 48 hrs by SRB assay; method in brief: as §3
[25] = system: HOP69; assay: Growth inhibition of human […] cells after 48 hrs by SRB assay; method in brief: as §3
[26] = system: A549; assay: Growth inhibition of human A549/ATCC cells after 48 hrs by SRB assay; method in brief: as §3
[27] = system: MDA-MB-231; assay: Growth inhibition of human MDA-MB-231/ATCC cells after 48 hrs by SRB assay; method in brief: as §3
[28] = system: PC-3; assay: Growth inhibition of human PC3 cells after 48 hrs by SRB assay; method in brief: as §3
[29] = system: 786-0; assay: Growth inhibition of human 786-O cells after 48 hrs by SRB assay; method in brief: as §3
[30] = system: M14; assay: Growth inhibition of human M14 cells after 48 hrs by SRB assay; method in brief: as §3
[31] = system: LOX IMVI; assay: Growth inhibition of human LOXIMVI cells after 48 hrs by SRB assay; method in brief: as §3
[32] = system: U-251; assay: Growth inhibition of human U251 cells after 48 hrs by SRB assay; method in brief: as §4
[33] = system: HCT-116; assay: Growth inhibition of human HCT116 cells after 48 hrs by SRB assay; method in brief: as §3
[34] = system: NCI-H460; assay: Growth inhibition of human NCI-H460 cells after 48 hrs by SRB assay; method in brief: as §3
[35] = system: NCI-H23; assay: Growth inhibition of human NCI-H23 cells after 48 hrs by SRB assay; method in brief: as §3
[36] = system: HOP-62; assay: Growth inhibition of human HOP62 cells after 48 hrs by SRB assay; method in brief: as §3
[37] = system: RPMI18226; assay: Growth inhibition of human […] cells after 48 hrs by SRB assay; method in brief: as §3
[38] = system: MOLT-4; assay: Growth inhibition of human MOLT4 cells after 48 hrs by SRB assay; method in brief: as §3
[39] = system: Trypanosoma brucei brucei; assay: Antitrypanosomal activity against bloodstream form of Trypanosoma brucei brucei strain 90-13 assessed as inhibition of parasite growth at 1 ug/ml after 72 hrs by resazurin reduction test; conditions: strain 90-13, 72 h; method in brief: as §5
[40] = system: MDA-MB-435; assay: Growth inhibition of human MDA-MB-435 cells after 48 hrs by SRB assay; method in brief: as §3
[41] = system: KM12; assay: Growth inhibition of human KM12 cells after 48 hrs by SRB assay; method in brief: as §3
[42] = system: CCRF-CEM; assay: Growth inhibition of human CCRF-CEM cells after 48 hrs by SRB assay; method in brief: as §3
[43] = system: SNB-; assay: Growth inhibition of human SNB cells after 48 hrs by SRB assay; method in brief: as §3
[44] = system: HOP-92; assay: Growth inhibition of human HOP92 cells after 48 hrs by SRB assay; method in brief: as §3
[45] = system: BT-549; assay: Growth inhibition of human BT549 cells after 48 hrs by SRB assay; method in brief: as §3
[46] = system: NCI/ADR-RES; assay: Growth inhibition of human NCI/ADR-RES cells after 48 hrs by SRB assay; method in brief: as §3
[47] = system: UACC-257; assay: Growth inhibition of human UACC257 cells after 48 hrs by SRB assay; method in brief: as §4
[48] = system: SK-MEL-5; assay: Growth inhibition of human SK-MEL-5 cells after 48 hrs by SRB assay; method in brief: as §3
[49] = system: EKVX; assay: Growth inhibition of human EKVX cells after 48 hrs by SRB assay; method in brief: as §3
[50] = system: RXF 393; assay: Growth inhibition of human RXF393 cells after 48 hrs by SRB assay; method in brief: as §3

Structure (SMILES): Cc1cc(NC(=O)c2cc3ccccc3c(=O)s2)no1
growth at 100 µM [1]: 86%
growth at 100 µM [2]: 85%
growth at 100 µM [3]: 31%
GI50 [4]: 30.2 µM
TGI ([4]; read-out: pTGI (converted)): > 100 µM
GI50 [5]: 0.339 µM
TGI ([5]; read-out: pTGI (converted)): > 100 µM

pGI50 [10]: inactive
pGI50 [11]: inactive
pGI50 [14]: inactive
pGI50 [17]: inactive
pGI50 [18]: inactive
pGI50 [19]: inactive
pGI50 [20]: inactive
pGI50 [23]: inactive
pGI50 [24]: inactive
pGI50 [26]: inactive
pGI50 [27]: inactive
pGI50 [28]: inactive
pGI50 [29]: inactive
pGI50 [32]: inactive
pGI50 [33]: inactive
pGI50 [34]: inactive
pGI50 [35]: inactive
pGI50 [38]: inactive
pGI50 [40]: inactive
pGI50 [42]: inactive
pGI50 [45]: inactive
pGI50 [48]: inactive
Structure (SMILES): O=C(Nc1nc(-c2ccccc2)cs1)c1cc2ccccc2c(=O)s1
inhibition at 10 µg/mL [6]: 7.36%
pGI50 [7]: inactive
pTGI [7]: inactive
pGI50 [8]: inactive
pTGI [8]: inactive
pGI50 [9]: inactive
pTGI [9]: inactive
pTGI [10]: inactive
pTGI [11]: inactive
pGI50 [12]: inactive
pTGI [12]: inactive
pGI50 [13]: inactive
pTGI [13]: inactive
pTGI [14]: inactive
pGI50 [15]: inactive
pTGI [15]: inactive
pGI50 [16]: inactive
pTGI [16]: inactive
pTGI [17]: inactive
pTGI [18]: inactive
pTGI [19]: inactive
pTGI [20]: inactive
pGI50 [21]: inactive
pTGI [21]: inactive
pGI50 [22]: inactive
pTGI [22]: inactive
pTGI [23]: inactive
pTGI [24]: inactive
pGI50 [25]: inactive
pTGI [25]: inactive
pTGI [26]: inactive
pTGI [27]: inactive
pTGI [28]: inactive
pTGI [29]: inactive
pGI50 [30]: inactive
pTGI [30]: inactive
pGI50 [31]: inactive
pTGI [31]: inactive
pTGI [32]: inactive
pTGI [33]: inactive
pTGI [34]: inactive
pTGI [35]: inactive
pGI50 [36]: inactive
pTGI [36]: inactive
pGI50 [37]: inactive
pTGI [37]: inactive
pTGI [38]: inactive
inhibition at 1 µg/mL [39]: 44.2%
pTGI [40]: inactive
pGI50 [41]: inactive
pTGI [41]: inactive
pGI50 [5]: inactive
pTGI [5]: inactive
pTGI [42]: inactive
pGI50 [43]: inactive
pTGI [43]: inactive
pGI50 [44]: inactive
pTGI [44]: inactive
pTGI [45]: inactive
pGI50 [46]: inactive
pTGI [46]: inactive
pGI50 [47]: inactive
pTGI [47]: inactive
pTGI [48]: inactive
pGI50 [49]: inactive
pTGI [49]: inactive
pGI50 [50]: inactive
pTGI [50]: inactive
